FN deposit inh = fibronectin deposition inhibition. AID 743247. inhibition, % at 12.6 µM. actives 0.086% (n = 350,000). AH1F fibroblasts, Alexa488-fibronectin deposition fluorescence, overnight;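 active = mean inhibition across replicates of 30% or more, regardless of how many single replicates reach that level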
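material = AH1F fibroblast monolayer depositing Alexa488-labelled fibronectin into matrix | amount = 10000 AH1F cells/well | buffer or medium = DMEM plus 2% serum, read in PBS | incubation = 1 h cell adhesion before compound, then overnight fibronectin incubation | detection = fluorescence at 485 nm excitation, 525 nm emission | evaluation = percent inhibition as loss of matrix-bound fibronectin fluorescence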
SIRT5 inh = sirtuin-5 (human) deacylase inhibition | Q9NXA8 | Purified SirT5, succinyl-peptide AMC, trypsin-coupled fluorescence | inhibition, % at 15 µM | actives 1.1% (n = 330,000); in the data active = inhibition above about 15%
FGF22 binding = shifts melting point of recombinant human FGF22 | recombinant FGF22 thermal shift, SYPRO orange fluorescence; percent of sucrose octasulfate shift, DMSO zero | Q9HCT0 | actives 1.5% (n = 340,000) | activity (Tm shift, normalised), % at 9.99 µM | AID 651658;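 active = mean Tm shift, scaled 0 neutral to 100 positive control, at about 1.3% or above, every replicate too, limit read from the data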
E-selectin induc = induces E-selectin expression in human endothelial cells | HUVEC E-selectin immunofluorescence imaging; normalized: neutral wells 0, TNF-alpha wells 100 | actives 0.37% (n = 260,000) | P16581 | activation, % at 7.58 µM;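 active = mean E-selectin-positive cell signal at least 10% of the positive control, reached in at least 60% of replicates, without over 20% cell loss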
Target sequence (P16581 whole entry, looked up): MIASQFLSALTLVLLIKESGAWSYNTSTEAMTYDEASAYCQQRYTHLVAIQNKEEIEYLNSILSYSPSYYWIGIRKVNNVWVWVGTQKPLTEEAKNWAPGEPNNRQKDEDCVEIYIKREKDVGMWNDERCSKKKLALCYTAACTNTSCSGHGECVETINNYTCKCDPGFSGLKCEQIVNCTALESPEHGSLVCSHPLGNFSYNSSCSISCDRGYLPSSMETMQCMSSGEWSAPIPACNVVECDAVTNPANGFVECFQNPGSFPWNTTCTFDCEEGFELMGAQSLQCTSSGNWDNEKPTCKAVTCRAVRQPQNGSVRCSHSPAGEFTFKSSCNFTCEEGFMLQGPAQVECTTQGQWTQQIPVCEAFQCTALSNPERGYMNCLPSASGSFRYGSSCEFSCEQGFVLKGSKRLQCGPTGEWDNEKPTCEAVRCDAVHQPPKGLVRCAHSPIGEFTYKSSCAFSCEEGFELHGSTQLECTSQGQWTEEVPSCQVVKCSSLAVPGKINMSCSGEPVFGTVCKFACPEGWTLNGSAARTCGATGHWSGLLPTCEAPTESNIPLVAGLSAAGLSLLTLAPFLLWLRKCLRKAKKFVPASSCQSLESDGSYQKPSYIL
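System: HUVEC / Compound: single concentration / Signal: immunofluorescence imaging / Read-out: percent E-selectin-positive cells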
Ecoli rRNA inh = selective bacterial rRNA inhibition in E. coli; E. coli WT GFP vs humanized-ribosome RFP mutants, fluorescence, 24 h; active compounds read low; DMSO median 0, no signal -100; GFP signal change (wild-type ribosome), % (concentration not given with the values); actives 1.6% (n = 350,000); AID 720706;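 active = significant combined selectivity score with lowered wild-type GFP, culture density cut under 30%, mutant RFP and density less affected; inactive = any of these conditions unmet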
Statin myotox sup = protects C2C12 myotubes from simvastatin toxicity. AID 602340. actives 0.78% (n = 330,000). rescue of ATP level, % at 7.49 µM. ATP luminescence, 48 h; scaled: DMSO 0, geranylgeraniol control 100;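 active = mean ATP rescue above about 67%, or every replicate alone reaching that limit, limit read from the data, passing the limit was not always enough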;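 also: myotubes were challenged with 10 µM simvastatin during compound exposure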
Hits are given with their value; - = inactive; . = not tested or not shown. In the library only some 4% were active in any assay of this set; here they are far more common.

SMILES	FN deposit inh	SIRT5 inh	FGF22 binding	E-selectin induc	Ecoli rRNA inh	Statin myotox sup
NNC(=O)c1[nH]c2ccc(Cl)cc2c1-c1ccccc1	-	-	-	.	-	.
Cc1ccccc1NC1=C(C(=O)c2ccccc2)N(C)S(=O)(=O)c2ccccc21	-	.	.	.	.	-
Cc1noc(C)c1S(=O)(=O)Nc1ccc2c(c1)C(=O)N([C@H](C)CO)C[C@H](C)[C@@H](CN(C)S(=O)(=O)c1cn(C)cn1)O2	-	-	-	.	-	.
COCC(=O)N(C)C[C@@H]1Oc2ncc(-c3ccc(C#N)cc3)cc2C(=O)N([C@@H](C)CO)C[C@@H]1C	-	-	-	-	-	-
CO[C@@H]1CN(C)C(=O)c2ccc(NS(=O)(=O)c3ccc(Cl)cc3)cc2OC[C@H](C)N(C)C[C@@H]1C	-	-	-	-	-	-
Cc1cccc(-c2ccc([C@@H]3[C@@H](CO)N4C(=O)CN(S(=O)(=O)c5cccc(F)c5)C[C@@H]34)cc2)c1	.	20.4	-	-	-	.
CC(C)CCN1CCN(Cc2nc3ccccc3s2)CC1CCO (centres undefined)	-	-	-	-	-	-
CC(C(=O)NC1C(=O)N2C(C(=O)O)=C(CSc3nnnn3C)CSC12)n1cc(Cl)cn1 (centres undefined)	-	-	43.3	-	-	.
CN(c1ccccc1)c1nc(N)c([N+](=O)[O-])c(N2CCCC2)n1	-	-	-	-	-27	-
Cc1[nH]c2ccccc2c1/C=N/NC(=S)NC(C)C	-	-	-	-	-47.0	.
CC(C)(CO)NC(=S)NCc1ccco1	-	30	-	.	-	.
N#Cc1cc2c(nc1SCc1ccc(Cl)cc1)CCCC2	.	-	-	.	-	-
COc1ccc(Nc2ncc(C(=O)O)c3ccccc23)cc1	.	.	.	.	.	-
c1ccc(COc2cccc(-c3cc4nc(NCCc5ccncc5)ccn4n3)c2)cc1	-	18.6	-	-	-	-
C[C@H](CO)N1C[C@H](C)[C@H](CN(C)Cc2ccc(Cl)c(Cl)c2)Oc2c(NC(=O)CCCCCC(=O)Nc3ccccc3N)cccc2C1=O	-	-	-	409.7	-	.
Cc1noc(C)c1NC(=O)N(C)C[C@H]1Oc2ccc(NC(=O)Cc3ccccc3)cc2C(=O)N([C@@H](C)CO)C[C@@H]1C	.	-	-	-	-	-
O=C(O)c1cc(-c2ccc(/C=C3/SC(=S)N(Cc4ccccc4)C3=O)o2)ccc1Cl	-	-	-	.	-	-
CC1(C)Cc2c(sc(NC(=S)NC(=O)c3ccccc3)c2C(=O)O)CO1	-	-	43.7	.	-	.
O=C(Nc1ccccc1Cl)C1CCCN(S(=O)(=O)c2ccc(F)cc2)C1 (centres undefined)	.	.	.	.	.	-
Cc1noc(C)c1NC(=O)N(C)C[C@H]1OCCCC[C@@H](C)Oc2ccc(NC(=O)c3ccccc3)cc2C(=O)N([C@@H](C)CO)C[C@@H]1C	-	-	.	-	-	.
Cc1cc(C(=O)Nc2cccc3c2O[C@H](CN(C)S(=O)(=O)c2cn(C)cn2)[C@H](C)CN([C@H](C)CO)C3=O)n(C)n1	-	-	-	.	-	-
O=C(Nc1cccc(F)c1)/C(=C\c1cccnc1)NC(=O)c1ccco1	-	-	44.2	.	-	.
O=C(c1cccs1)N1CCN(c2nnc(-c3ccccc3)c3ccccc23)CC1	.	-	-	.	-28.1	.
CCC(=O)N1[C@H](CO)[C@@H](c2ccccc2)C12CN(C(=O)Nc1cccc(OC)c1)C2	.	-	-	-	-	.
COc1ccc(OCC(=O)Nc2ccc(C(=O)Nc3ccccc3C(=O)O)cc2)cc1	-	23.4	-	.	-	-
SMILES	FN deposit inh	SIRT5 inh	FGF22 binding	E-selectin induc	Ecoli rRNA inh	Statin myotox sup
C[C@@H]1CN([C@@H](C)CO)S(=O)(=O)c2ccc(/C=C/c3ccccc3)cc2O[C@@H]1CN(C)C(=O)C1CC1	-	16.7	-	-	-	-
O=C(c1ccccn1)N1CC(=O)N2[C@@H](CO)[C@H](c3ccc(-c4cccc(F)c4)cc3)[C@@H]2C1	.	-	.	-	-	.
COc1ccc(S(=O)(=O)Nc2cccc3c2O[C@@H](CN(C)C(=O)Nc2ccc(C(F)(F)F)cc2)[C@H](C)CN([C@H](C)CO)C3=O)cc1	.	-	-	-	-	.
CC(=O)N(C)C[C@@H]1Oc2cc(Br)ccc2S(=O)(=O)N([C@@H](C)CO)C[C@@H]1C	-	-	-	-	-	-
COc1ccc(-c2cnc(N)nc2-c2ccc(OC)cc2O)cc1	-	-	.	.	-27.5	.
CCOC(=O)CC(=O)Nc1cc(Cl)ccc1O	.	.	.	.	.	84.2

Source: PubChem BioAssay (Broad Institute)
